Results as given in PMC3530835 (Journal of medicinal chemistry, 2012).
Converted amounts (≈) assume the structure as drawn.

Tests used:
[1] = molecular target: T1, PfGluPho (PfG6PD) (Plasmodium falciparum, UniProt Q8IKU0); assay: PfGluPho primary dose response assay, resazurin/diaphorase-coupled; type: biochemical; conditions: for Decrease in potency relative to 5a: vs. 5a, Table 2
T1 sequence (Q8IKU0 1-910): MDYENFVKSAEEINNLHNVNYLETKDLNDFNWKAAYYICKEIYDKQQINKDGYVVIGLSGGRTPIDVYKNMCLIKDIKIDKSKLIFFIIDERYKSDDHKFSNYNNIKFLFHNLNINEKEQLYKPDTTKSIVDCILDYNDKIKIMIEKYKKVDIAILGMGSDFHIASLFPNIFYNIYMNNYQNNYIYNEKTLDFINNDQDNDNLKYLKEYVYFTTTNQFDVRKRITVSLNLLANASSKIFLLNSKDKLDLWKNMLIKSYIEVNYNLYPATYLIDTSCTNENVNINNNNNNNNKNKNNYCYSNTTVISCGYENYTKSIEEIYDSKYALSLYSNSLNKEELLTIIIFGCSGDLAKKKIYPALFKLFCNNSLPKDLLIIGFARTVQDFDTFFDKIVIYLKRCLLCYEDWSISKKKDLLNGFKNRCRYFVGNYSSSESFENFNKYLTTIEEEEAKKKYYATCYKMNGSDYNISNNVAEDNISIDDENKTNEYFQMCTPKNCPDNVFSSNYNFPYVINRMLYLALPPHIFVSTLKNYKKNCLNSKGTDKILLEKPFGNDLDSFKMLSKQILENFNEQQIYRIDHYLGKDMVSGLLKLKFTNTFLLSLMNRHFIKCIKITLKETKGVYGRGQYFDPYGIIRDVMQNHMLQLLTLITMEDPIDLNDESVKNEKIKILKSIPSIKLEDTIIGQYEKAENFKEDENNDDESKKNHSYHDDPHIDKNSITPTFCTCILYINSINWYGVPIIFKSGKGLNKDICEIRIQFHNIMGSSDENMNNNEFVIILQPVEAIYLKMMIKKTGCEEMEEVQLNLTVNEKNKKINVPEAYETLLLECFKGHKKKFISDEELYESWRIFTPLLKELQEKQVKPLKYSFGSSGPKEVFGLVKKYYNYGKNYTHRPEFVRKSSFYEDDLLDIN

[2] = molecular target: T1, PfGluPho (PfG6PD); assay: Orthogonal PfGluPho assay, direct detection of NADPH; type: biochemical; conditions: Potency PfG6PD NADPH Kinetic
[3] = molecular target: PfGluPho (Plasmodium falciparum, UniProt Q8IKU0); assay: Mechanism of inhibition; type: biochemical
Outline: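 Test compound, titrated in DMSO, and G6P or NADP+ varied together. Substrate solution final: 3.3 mM MgCl2, 1 mM TCEP, 0.05 M Tris, plus 5 μM NADP+ (G6P titration) or 25 μM G6P (NADP+ titration). Reaction started with PfGluPho (final 0.2 μg/mL) in 0.005% Tween 20. NADPH fluorescence (ex340/em460) monitored over 10 min; initial slopes taken.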

[4] = Chemical stability; type: physicochemical; conditions: 10 μM, 1% DMSO, 5 equivalents of GSH, PBS pH 7.4, 23 °C, duration of the study
[5] = molecular target: hG6PD (Homo sapiens, UniProt P11413); assay: hG6PD counter screen; type: biochemical; conditions: Figure 3
[6] = Aqueous solubility; type: physicochemical
[7] = test system: P. falciparum; assay: P. falciparum in culture; type: cell-based; conditions: Plasmodium falciparum, read-out: IC50 against P. falciparum in culture
Outline: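 Chloroquine-sensitive 3D7 and chloroquine-resistant Dd2 blood-stage strains. Infected RBCs seeded at 0.25% parasitemia (>70% rings) and 1.25% hematocrit in hypoxanthine-free medium, with varying test compound concentrations and a chloroquine control. Incubated 72 hours. Growth was read as 3H-hypoxanthine incorporation, and IC50 was derived by non-linear regression.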

[8] = Potency PfG6PD Primary Assay, Table 5, Ave. ± S.E.M.
[9] = Potency PfG6PD Primary Assay, Table 6, Ave. ± S.E.M.
[10] = PfG6PD IC50, Table 3, necessity of styryl moiety

Chain of hG6PD (P11413 whole entry): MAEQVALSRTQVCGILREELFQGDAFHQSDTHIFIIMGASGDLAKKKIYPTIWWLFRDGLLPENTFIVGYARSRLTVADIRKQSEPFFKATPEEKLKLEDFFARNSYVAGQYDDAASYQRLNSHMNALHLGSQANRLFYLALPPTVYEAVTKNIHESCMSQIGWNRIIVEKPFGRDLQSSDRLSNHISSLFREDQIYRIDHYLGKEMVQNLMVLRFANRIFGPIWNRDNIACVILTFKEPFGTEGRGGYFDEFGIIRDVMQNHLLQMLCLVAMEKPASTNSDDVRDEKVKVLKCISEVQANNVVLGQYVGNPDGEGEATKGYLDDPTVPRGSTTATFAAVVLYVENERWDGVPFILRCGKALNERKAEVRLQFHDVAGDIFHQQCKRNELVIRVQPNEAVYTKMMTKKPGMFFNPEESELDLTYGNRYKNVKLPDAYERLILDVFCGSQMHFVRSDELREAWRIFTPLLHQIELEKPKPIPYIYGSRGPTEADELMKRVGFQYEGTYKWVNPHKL

CCCN(CCC)CCNC(=O)c1ccc2c(c1)NC(=O)/C(=C/c1ccc(C)cc1)S2 [Compound 27]
IC50 [1, 8]: > 80 µM

O=C1Nc2cc(C(=O)NCCN3CCOCC3)ccc2S/C1=C\c1ccccc1F [Compound 34]
IC50 ([2]; Table 6): > 80 µM | IC50 [1, 9]: > 80 µM

CCN1CCCC1CNC(=O)c1ccc2c(c1)NC(=O)/C(=C/c1ccccc1C)S2 (stereo not drawn) [Compound 5c]
Decrease in potency relative to 5a [1]: 3 fold

CCN1CCC[C@@H]1CNC(=O)c1ccc2c(c1)NC(=O)/C(=C/c1ccccc1F)S2 [Compound 11, (R,Z)-N-((1-ethylpyrrolidin-2-yl)methyl)-2-(2-fluorobenzylidene)-3-oxo-3,4-dihydro-2H-benzo[b][1,4]thiazine-6-carboxamide]
Type of inhibition vs. G6P ([3]; G6P titration): competing with the substrate | Type of inhibition vs. NADP+ ([3]; NADP+ titration): mixed-type inhibition | Reactivity with GSH (in words) [4]: remained intact | Selectivity for PfGluPho over hG6PD (in words) [5]: selective | solubility ([6]; 1x PBS, pH 7.4): 71 µg/mL (≈ 167 µM) | solubility ([6]; pION's buffer, pH 5): > 126 µg/mL | solubility ([6]; pION's buffer, pH 6.2): > 126 µg/mL | solubility ([6]; pION's buffer, pH 7.4): 29.4 µg/mL (≈ 69.1 µM) | Preference for the R-enantiomer versus the S-enantiomer ([1]; 11 vs. 12, Table 4): 8 fold | IC50 [7]: 2.6 µM

CCN1CCCC1CNC(=O)c1ccc2c(c1)NC(=O)/C(=C/c1ccccc1OC)S2 (stereo not drawn) [Compound 5d]
Decrease in potency relative to 5a [1]: 5 fold

CN(C)c1ccccc1CNC(=O)c1ccc2c(c1)NC(=O)/C(=C/c1ccccc1F)S2 [Compound 42]
IC50 [1, 9]: > 80 µM

COc1ccc(/C=C2\Sc3ccc(C(=O)NCCN4CCCCCC4)cc3NC2=O)cc1 [Compound 38]
IC50 ([2]; Table 6): > 80 µM | IC50 [1, 9]: > 80 µM

CC(C)(C)OC(=O)N1CCCC1CNC(=O)c1ccc2c(c1)NC(=O)/C(=C/c1ccccc1F)S2 (stereo not drawn) [Compound 14]
PfG6PD activity (in words) [1]: inactive | IC50 ([1]; Potency PfG6PD Primary Assay, Table 4, Ave. ± S.E.M.): > 80 µM

COc1ccc(/C=C2\Sc3ccc(C(=O)NCCN(C)C)cc3NC2=O)cc1 [Compound 19]
IC50 ([2]; Table 5): > 80 µM | IC50 [1, 8]: > 80 µM

CCCN(CCC)CCNC(=O)c1ccc2c(c1)NC(=O)/C(=C/c1ccccc1)S2 [Compound 26]
IC50 [1, 8]: > 80 µM

O=C1Nc2cc(C(=O)NCCN3CCCC3)ccc2S/C1=C\c1ccccc1Cl [Compound 31]
IC50 ([2]; Table 6): > 80 µM

COc1cccc(/C=C2\Sc3ccc(C(=O)NCCN4CCCCCC4)cc3NC2=O)c1 [Compound 37]
IC50 [1, 9]: > 80 µM

O=C1Nc2cc(C(=O)NCCN3CCCCCC3)ccc2S/C1=C\c1ccccc1Cl [Compound 36]
IC50 ([2]; Table 6): > 80 µM

CCN1CCCC1CNC(=O)c1ccc2c(c1)NC(=O)CS2 (stereo not drawn) [Compound 3d]
PfG6PD activity (in words) [1]: complete loss of activity | IC50 [1, 10]: > 80 µM

CCN1CCCC1CNC(=O)c1ccc2c(c1)NC(=O)C(Cc1ccccc1F)S2 (stereo not drawn) [Compound 10]
PfG6PD activity (in words) [1]: complete loss of activity | IC50 [1, 10]: > 80 µM

O=C1Nc2cc(C(=O)NCc3ccccc3)ccc2S/C1=C\c1ccccc1F [Compound 41]
IC50 ([2]; Table 6): > 80 µM | IC50 [1, 9]: > 80 µM

COc1ccc(/C=C2\Sc3ccc(C(=O)NCCN4CCCC4)cc3NC2=O)cc1 [Compound 30]
IC50 ([2]; Table 6): > 80 µM
